Data set [1] concerns the target T1, Integrin alpha-4/beta-1 (Homo sapiens, UniProt P05556+P13612). Description: Displacement of [35S]-labeled ligand from VLA4 in human Jurkat cells washed with buffer containing non activating Ca2+ and Mg2+ by competitive binding assay. The class given is cell-based. An outline of the steps:
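Competition binding in Jurkat cells with a ³⁵S-labeled ligand, VLA-4 held non-activated in Ca²⁺/Mg²⁺ buffer; IC₅₀ reported; data are means of three independent runs or n = 1.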

Data set [2] has as its system Rattus norvegicus. Description: Receptor occupancy of VLA4 in rat at 1.5 mg/kg after 12 hrs. The data set is classed as functional. The method, boiled down:
(§1)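 Ethyl ester prodrug given orally to rats at 1.5 mpk; VLA-4 receptor occupancy measured at 12 h and 24 h post-dose.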

Data set [3] deals with Rattus norvegicus. Description: Receptor occupancy of VLA4 in rat at 1.5 mg/kg after 24 hrs. The class given is functional. The method, boiled down:
as §1

For data set [4], the target named is T1, Integrin alpha-4/beta-1. As to the kind of experiment: Receptor occupancy of VLA4 in whole blood washed with buffer containing activating Mn2+ at 37 degC after 3 hrs. The data set is classed as tissue-based.
For data set [5], the target named is T1, Integrin alpha-4/beta-1. Description: Inhibition of VLA4 in human whole blood. An outline of the steps: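 Competitive binding run in human whole blood; IC₅₀ read-out.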
Data set [6] can be described thus: Cmax in rat at 5 mg/kg, po. The data set is classed as ADME, organism-based. Details: dose 5 mg/kg, route oral. The settings on record: in vivo.
The subject of data set [7] is Rattus norvegicus. Description: AUC in rat at 5 mg/kg, po. Details: dose 5 mg/kg, route oral. The data set is classed as ADME, organism-based, Plasma. The settings on record: in vivo.
Data set [8] is described as follows: Plasma clearance in rat at 5 mg/kg, po. The class given is ADME, organism-based. Details: dose 5 mg/kg, route oral.
For data set [9], the system named is Integrin alpha-4/beta-1 (Rattus norvegicus). Description: Receptor occupancy of VLA4 in rat whole blood washed with buffer containing non activating Ca2+ and Mg2+ at 37 degC after 24 hrs.
The test system is the same in data set [10]. Description: Receptor occupancy of VLA4 in rat whole blood washed with buffer containing non activating Ca2+ and Mg2+ at 37 degC after 12 hrs.
Data set [11] deals with Rattus norvegicus. As to the kind of experiment: Receptor occupancy of VLA4 in rat at 5 mg/kg, po after 24 hrs. The data set is classed as functional. The method, boiled down: (§2)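 Parent acid given orally to rats at 5 mpk; VLA-4 receptor occupancy assayed at 12 h and 24 h after dosing.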
In data set [12] the test system is Rattus norvegicus. Description: Receptor occupancy of VLA4 in rat at 5 mg/kg, po after 12 hrs. The data set is classed as functional. An outline of the steps: as §2
Data set [13] can be described thus: Bioavailability in rat at 5 mg/kg, po. The data set is classed as ADME, organism-based. The settings on record: in vivo.
The target in data set [14] is T1, Integrin alpha-4/beta-1. As to the kind of experiment: Displacement of [35S]-labeled ligand from VLA4 in human Jurkat cells washed with buffer containing activating Mn2+ by competitive binding assay. The class given is cell-based. For orientation: In a radioligand displacement assay an active substance lowers the binding of a labelled ligand.

T1 sequence (P05556 whole entry): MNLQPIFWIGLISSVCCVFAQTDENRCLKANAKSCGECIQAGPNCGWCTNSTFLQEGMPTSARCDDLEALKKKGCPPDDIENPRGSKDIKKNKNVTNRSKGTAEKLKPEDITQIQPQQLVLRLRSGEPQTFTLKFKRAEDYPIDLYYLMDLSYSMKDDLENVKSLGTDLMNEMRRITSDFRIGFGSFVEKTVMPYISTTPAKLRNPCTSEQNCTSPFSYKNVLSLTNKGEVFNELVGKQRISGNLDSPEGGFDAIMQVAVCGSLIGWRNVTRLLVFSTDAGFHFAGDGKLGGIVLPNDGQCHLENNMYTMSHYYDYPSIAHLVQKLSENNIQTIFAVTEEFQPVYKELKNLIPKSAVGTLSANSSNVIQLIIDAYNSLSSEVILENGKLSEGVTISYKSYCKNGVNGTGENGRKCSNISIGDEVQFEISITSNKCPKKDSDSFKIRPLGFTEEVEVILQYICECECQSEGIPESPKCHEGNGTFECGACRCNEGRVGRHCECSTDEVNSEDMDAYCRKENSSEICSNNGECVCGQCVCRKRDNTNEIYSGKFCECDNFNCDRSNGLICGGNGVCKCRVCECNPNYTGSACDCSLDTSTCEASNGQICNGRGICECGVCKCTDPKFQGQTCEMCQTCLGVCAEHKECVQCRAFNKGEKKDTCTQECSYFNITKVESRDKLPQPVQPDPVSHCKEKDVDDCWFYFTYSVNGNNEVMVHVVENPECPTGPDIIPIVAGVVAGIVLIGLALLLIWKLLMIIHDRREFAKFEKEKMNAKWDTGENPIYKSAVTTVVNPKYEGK
T1 sequence (P13612 whole entry): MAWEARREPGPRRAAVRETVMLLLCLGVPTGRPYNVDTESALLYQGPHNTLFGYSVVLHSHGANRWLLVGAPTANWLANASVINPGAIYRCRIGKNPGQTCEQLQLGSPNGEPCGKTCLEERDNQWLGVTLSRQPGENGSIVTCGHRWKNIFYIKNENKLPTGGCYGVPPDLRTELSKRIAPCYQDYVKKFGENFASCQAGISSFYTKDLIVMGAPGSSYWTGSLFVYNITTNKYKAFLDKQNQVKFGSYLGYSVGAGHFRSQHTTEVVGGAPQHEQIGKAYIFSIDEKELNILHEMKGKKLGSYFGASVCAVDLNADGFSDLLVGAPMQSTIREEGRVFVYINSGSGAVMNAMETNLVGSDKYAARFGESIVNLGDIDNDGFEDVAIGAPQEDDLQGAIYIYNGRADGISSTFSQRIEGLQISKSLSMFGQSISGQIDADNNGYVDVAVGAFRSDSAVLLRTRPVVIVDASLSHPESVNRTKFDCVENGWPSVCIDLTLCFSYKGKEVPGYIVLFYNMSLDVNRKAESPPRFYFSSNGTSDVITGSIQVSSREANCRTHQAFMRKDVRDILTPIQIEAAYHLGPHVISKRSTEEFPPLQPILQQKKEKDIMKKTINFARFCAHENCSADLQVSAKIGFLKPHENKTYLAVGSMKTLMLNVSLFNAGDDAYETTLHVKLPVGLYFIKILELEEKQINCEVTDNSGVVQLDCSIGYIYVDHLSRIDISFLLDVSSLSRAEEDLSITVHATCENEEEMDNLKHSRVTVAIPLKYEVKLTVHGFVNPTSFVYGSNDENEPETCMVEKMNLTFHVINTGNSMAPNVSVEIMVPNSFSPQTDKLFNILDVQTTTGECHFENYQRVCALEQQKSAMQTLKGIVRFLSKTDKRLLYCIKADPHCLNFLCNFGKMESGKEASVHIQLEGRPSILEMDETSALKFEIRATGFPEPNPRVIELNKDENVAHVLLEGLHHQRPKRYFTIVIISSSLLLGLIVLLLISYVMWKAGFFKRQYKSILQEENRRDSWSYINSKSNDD

One may read the IC50 as the concentration at which inhibition is half-maximal. Regarding `N#Cc1cccc(S(=O)(=O)N2C[C@H](N3CCCC3)C[C@H]2C(=O)N[C@@H](Cc2ccc(NC(=O)c3c(Cl)cncc3Cl)cc2)C(=O)O)c1`, the concentration for half-maximal inhibition (IC50) in data set [1] came to 0.22 nM. In other words, the sub-nanomolar range.

For `N#Cc1cccc(S(=O)(=O)N2C[C@H](N3CC(F)(F)C3)C[C@H]2C(=O)N[C@@H](Cc2ccc(NC(=O)c3c(Cl)cncc3Cl)cc2)C(=O)O)c1`, the half-inhibitory concentration (IC50) in data set [1] stood at 0.9 nM. Against the preceding compound, the IC50 is about 4.1-fold higher.

With `N#Cc1cccc(S(=O)(=O)N2C[C@H](N3CCCCC3)C[C@H]2C(=O)N[C@@H](Cc2ccc(NC(=O)c3c(Cl)cncc3Cl)cc2)C(=O)O)c1`, the IC50 in data set [1] stood at 0.11 nM. Compared with the last compound, the IC50 is about 8.2-fold lower.

`CCOC(=O)[C@H](Cc1ccc(NC(=O)c2c(Cl)cncc2Cl)cc1)NC(=O)[C@@H]1C[C@@H](N2CCCC(F)(F)C2)CN1S(=O)(=O)c1cccc(C#N)c1`: the values for the Activity in data set [2] and in [3] were 88% and 60%, respectively.

On to `N#Cc1cccc(S(=O)(=O)N2C[C@H](NC3CCC3)C[C@H]2C(=O)N[C@@H](Cc2ccc(NC(=O)c3c(Cl)cncc3Cl)cc2)C(=O)O)c1`, for which the half-maximal inhibitory concentration (IC50) in [1] was 0.15 nM. In data set [4], this compound gave an Activity of 95%.

Take `N#Cc1cccc(S(=O)(=O)N2C[C@H](N(CC(F)(F)F)C3CCC3)C[C@H]2C(=O)N[C@@H](Cc2ccc(NC(=O)c3c(Cl)cncc3Cl)cc2)C(=O)O)c1`: the figures for the IC50 in [1] and in data set [5] were 0.02 nM and 3.1 nM, respectively.

Regarding `N#Cc1cccc(S(=O)(=O)N2C[C@H](N3CC(F)C3)C[C@H]2C(=O)N[C@@H](Cc2ccc(NC(=O)c3c(Cl)cncc3Cl)cc2)C(=O)O)c1`, the IC50 in data set [1] is 0.27 nM. This lies in the sub-nanomolar range.

`CCOC(=O)[C@H](Cc1ccc(NC(=O)c2c(Cl)cncc2Cl)cc1)NC(=O)[C@@H]1C[C@@H](NC2CCC2)CN1S(=O)(=O)c1cccc(C#N)c1` came in with an Activity in [3] of 25%.

In data set [1], `N#Cc1cccc(S(=O)(=O)N2C[C@H](N3CCC3)C[C@H]2C(=O)N[C@@H](Cc2ccc(NC(=O)c3c(Cl)cncc3Cl)cc2)C(=O)O)c1` showed an IC50 of 0.15 nM.

`N#Cc1cccc(S(=O)(=O)N2C[C@H](N3CCC(F)(F)C3)C[C@H]2C(=O)N[C@@H](Cc2ccc(NC(=O)c3c(Cl)cncc3Cl)cc2)C(=O)O)c1` registered an IC50 in data set [1] of 0.1 nM.

`N#Cc1cccc(S(=O)(=O)N2C[C@H](N3CC[C@@H](F)C3)C[C@H]2C(=O)N[C@@H](Cc2ccc(NC(=O)c3c(Cl)cncc3Cl)cc2)C(=O)O)c1`: the IC50 in data set [1] was found to be 0.12 nM.

By Cmax is commonly meant the highest concentration seen after dosing. A word on the AUC: it is the area under the concentration-time curve, a measure of exposure. A high value points to high exposure. In general, CL/F refers to the apparent clearance, not corrected for the fraction that reaches the circulation. A word on the bioavailability: it is the share of a dose that reaches the circulation, judged against a reference dose that is usually intravenous. Low readings indicate poor availability, high ones good availability. As for `N#Cc1cccc(S(=O)(=O)N2C[C@H](N3CCCC(F)(F)C3)C[C@H]2C(=O)N[C@@H](Cc2ccc(NC(=O)c3c(Cl)cncc3Cl)cc2)C(=O)O)c1`, in data set [6], the Cmax was 27 nM. In addition, the values for the IC50 in data set [1], in data set [5] and in data set [14] were 0.03 nM, 0.07 nM and 0.02 nM, respectively. The Activity in [4] turned out to be 95%; in data set [9], 40%; in [10], 70%; in [11] it was 22%; in data set [12], 65%. The compound further gave an AUC in data set [7] of 0.05 µM·h. The same compound yielded an apparent clearance (CL/F) in data set [8] of over 100 mL/min/kg. In [13], the bioavailability is under 5%.

As to `N#Cc1cccc(S(=O)(=O)N2C[C@H](N3CCC(F)(F)CC3)C[C@H]2C(=O)N[C@@H](Cc2ccc(NC(=O)c3c(Cl)cncc3Cl)cc2)C(=O)O)c1`, in [1], the IC50 came out at 0.22 nM.

Compound `N#Cc1cccc(S(=O)(=O)N2C[C@H](N3CCCC(F)C3)C[C@H]2C(=O)N[C@@H](Cc2ccc(NC(=O)c3c(Cl)cncc3Cl)cc2)C(=O)O)c1` (stereo not given in full) came in with an IC50 in [1] of 0.21 nM.

`N#Cc1cccc(S(=O)(=O)N2C[C@H](N3CC[C@H](F)C3)C[C@H]2C(=O)N[C@@H](Cc2ccc(NC(=O)c3c(Cl)cncc3Cl)cc2)C(=O)O)c1` showed a concentration for half-maximal inhibition (IC50) in data set [1] of 0.24 nM.

The compound `N#Cc1cccc(S(=O)(=O)N2C[C@H](N3CCC(F)CC3)C[C@H]2C(=O)N[C@@H](Cc2ccc(NC(=O)c3c(Cl)cncc3Cl)cc2)C(=O)O)c1` had an IC50 in data set [1] of 0.35 nM.

The values are drawn from ChEMBL document CHEMBL1156022, “Discovery of N-{N-[(3-cyanobenzene) sulfonyl]-4(R)-(3,3-difluoropiperidin-1-yl)-(l)-prolyl}-4-[(3',5'-dichloro-isonicotinoyl) amino]-(l)-phenylalanine (MK-0617), a highly potent and orally active VLA-4 antagonist” (Bioorg Med Chem Lett, 2009).
